Source: ChEMBL document CHEMBL3297658, “Potent fluorinated agelastatin analogues for chronic lymphocytic leukemia: design, synthesis, and pharmacokinetic studies” (J Med Chem, 2014)
≈ marks a conversion by molar mass, not a printed value.

Assays:
Liver microsome = experiment: Metabolic stability in human liver microsomes at 100 uM measured after 1 hr by LC/MS analysis in presence of 1 mM NADPH; type: ADME
In short: (§1)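 Microsomes (final protein 5 mg/mL, mouse or human) in 0.1 M sodium phosphate pH 7.4 with compound at 100 μM final (DMSO <1%). Preincubated 5 min at 37 °C, started with NADPH (1 mM final), run 60 min at 37 °C with agitation. Stopped with MeOH and centrifuged; supernatant analysed by LCMS. Controls: zero time, no NADPH, heat-inactivated microsomes, and 7-ethoxycoumarin as CYP substrate.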

[1] = Antitumor activity against CLL1 cells isolated from CLL patient assessed as cell viability after 48 hrs by FACS analysis; type: functional, cell-based; conditions: Homo sapiens
In short: (§2)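 Primary CLL patient cells or JVM-2 line cultured 48 h (37 °C, 5% CO2) in RPMI + 10% FBS with graded compound. Stained 30 min at 37 °C with 40 nM DiOC6 and 10 μg/mL PI, then flow cytometry (525 nm DiOC6, 600 nm PI). Viability = % DiOC6+/PI− relative to untreated or vehicle control. EC50 and SE fitted from dose–response curves.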

Liver = experiment: Metabolic stability in mouse liver microsomes at 100 uM measured after 1 hr by LC/MS analysis in presence of 1 mM NADPH; type: ADME; in short: as §1
[2] = Antitumor activity against CLL2 cells isolated from CLL patient assessed as cell viability after 48 hrs by FACS analysis; type: functional, cell-based, Homo sapiens; conditions: Homo sapiens, CLL2, 48 h; in short: as §2
[3] = Antitumor activity against human JVM2 cells assessed as cell viability after 48 hrs by FACS analysis; type: functional, cell-based; conditions: JVM-2, 48 h; in short: as §2
HeLa = experiment: Antitumor activity against human HeLa cells assessed as cell viability by MTT assay; type: functional, cell-based
In short: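 Adherent HeLa cells exposed to compound, then medium replaced with 0.5 mg/mL MTT in phenol-red-free RPMI and incubated overnight at 37 °C. Lysed with 15% SDS/0.015 M HCl and OD read at 570 nm once formazan dissolved. EC50 and SE derived from dose–response curves.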

[4] = Antitumor activity against CLL3 cells isolated from CLL patient assessed as cell viability after 48 hrs by FACS analysis; type: functional, cell-based; conditions: Homo sapiens; in short: as §2
[5] = Antitumor activity against CLL6 cells isolated from CLL patient assessed as cell viability after 48 hrs by FACS analysis; type: functional, cell-based; conditions: Homo sapiens, CLL6, 48 h; in short: as §2
[6] = Antitumor activity against CLL5 cells isolated from CLL patient assessed as cell viability after 48 hrs by FACS analysis; type: functional, cell-based; conditions: Homo sapiens; in short: as §2
[7] = Antitumor activity against CLL4 cells isolated from CLL patient assessed as cell viability after 48 hrs by FACS analysis; type: functional, cell-based; conditions: Homo sapiens; in short: as §2
[8] = Cmax in BALB/c mouse plasma at 2.5 mg/kg, ip administered as single dose by LC/MS analysis; type: ADME, organism-based; set-up: dose 2.5 mg/kg, route intraperitoneal
In short: (§3)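 Female BALB/c mice dosed at 6 weeks of age with a single intraperitoneal dose of 2.5 or 5.0 mg/kg, n = 4. Tail-vein blood taken at set times and stored at -80 °C. Samples precipitated with CH3CN, spun at 3000g for 10 min, concentrated, reconstituted in 1:1 CH3CN/H2O and quantified by LCMS. PK parameters derived from the concentration–time curves.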

[9] = Cmax in BALB/c mouse plasma at 5 mg/kg, ip administered as single dose by LC/MS analysis; type: ADME, organism-based; set-up: dose 5 mg/kg, route intraperitoneal; in short: as §3
[10] = Half life in BALB/c mouse plasma at 5 mg/kg, ip administered as single dose by LC/MS analysis; type: ADME, organism-based; set-up: dose 5 mg/kg, route intraperitoneal; in short: as §3
[11] = Drug recovery in human AB serum at 50 uM after 24 hrs by LC-MS method; type: ADME, cell-free; conditions: read-out: Drug recovery
In short: (§4)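 Compound added to pooled female BALB/c mouse plasma or serum, or to human AB serum, at 50 μM final (1% DMSO) and incubated at 37 °C with gentle agitation. Aliquots taken at 0, 0.5, 1, 2, 8, 18 and 24 h, proteins precipitated with CH3CN, spun at 3000g for 10 min, supernatant analysed by LCMS. Run in triplicate.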

[12] = AUC in BALB/c mouse plasma at 5 mg/kg, ip administered as single dose by LC/MS analysis; type: ADME, organism-based; set-up: dose 5 mg/kg, route intraperitoneal; in short: as §3
[13] = Tmax in BALB/c mouse plasma at 2.5 mg/kg, ip administered as single dose by LC/MS analysis; type: ADME, organism-based; set-up: dose 2.5 mg/kg, route intraperitoneal; in short: as §3
Plasma = experiment: Protein binding in BALB/c mouse plasma at 50 uM after 1 to 24 hrs by LC-MS method; type: ADME, cell-free; in short: as §4
Serum [14] = experiment: Protein binding in human AB serum at 50 uM after 1 to 24 hrs by LC-MS method; type: ADME; in short: as §4
[15] = Tmax in BALB/c mouse plasma at 5 mg/kg, ip administered as single dose by LC/MS analysis; type: ADME, organism-based; set-up: dose 5 mg/kg, route intraperitoneal; in short: as §3
[16] = Lipophilicity, log P of compound at 25 degC; type: physicochemical; conditions: octanol/water
[17] = AUC in BALB/c mouse plasma at 2.5 mg/kg, ip administered as single dose by LC/MS analysis; type: ADME, organism-based; set-up: dose 2.5 mg/kg, route intraperitoneal; in short: as §3
[18] = Solubility of compound in water at 25 degC; type: physicochemical; conditions: buffer
Serum [19] = experiment: Protein binding in BALB/c mouse serum at 50 uM after 1 to 24 hrs by LC-MS method; type: ADME; in short: as §4
[20] = Drug recovery in BALB/c mouse plasma at 50 uM after 24 hrs by LC-MS method; type: ADME, cell-free; conditions: read-out: Drug recovery; in short: as §4
[21] = Half life in BALB/c mouse plasma at 2.5 mg/kg, ip administered as single dose by LC/MS analysis; type: ADME, organism-based; set-up: dose 2.5 mg/kg, route intraperitoneal; conditions: BALB/c, plasma; in short: as §3
[22] = Drug recovery in BALB/c mouse serum at 50 uM after 24 hrs by LC-MS method; type: ADME, cell-free; conditions: read-out: Drug recovery; in short: as §4

SMILES	EC50 [1] [µM]	EC50 [2] [µM]	EC50 [3] [µM]	EC50 (HeLa) [µM]	EC50 [4] [µM]	EC50 [5] [µM]	EC50 [6] [µM]	EC50 [7] [µM]	also measured
CN1C(=O)N[C@H]2[C@@H]3NC(=O)c4cccn4[C@@H]3C[C@]21O	541	3.9	120	61.5	–	–	–	–	Stability (Liver microsome): Stable; Stability (Liver): Stable
CN1C(=O)N[C@H]2[C@@H]3NC(=O)c4ccc(Cl)n4[C@@H]3C[C@]21O	0.95	0.32	0.2	0.63	3.8	2.2	0.34	1.98	–
CN1C(=O)N[C@H]2[C@@H]3NC(=O)c4ccc(C#N)n4[C@@H]3C[C@]21O	11.1	0.71	38	3.4	8.37	0.84	4.79	8.41	–
CN1C(=O)N[C@H]2[C@@H]3NC(=O)c4cc(Br)c(Br)n4[C@@H]3C[C@]21O	26.3	4.46	3.53	–	–	–	–	–	–
CN1C(=O)N[C@H]2[C@@H]3NC(=O)c4cc(Br)cn4[C@@H]3C[C@]21O	19.4	9.22	71.5	–	–	–	–	–	–
CN1C(=O)N[C@H]2[C@@H]3NC(=O)c4cc(Cl)c(Cl)n4[C@@H]3C[C@]21O	1.56	0.52	0.28	0.6	0.98	7.5	2.02	4.42	–
CN1C(=O)N[C@H]2[C@@H]3NC(=O)c4cc(Cl)cn4[C@@H]3C[C@]21O	35.9	6.05	5.33	–	–	–	–	–	–
CN1C(=O)N[C@H]2[C@@H]3NC(=O)c4ccc(I)n4[C@@H]3C[C@]21O	5.96	0.73	2.62	1.18	6.61	12.9	3.06	3.04	–
CN1C(=O)N[C@H]2[C@@H]3NC(=O)c4cc(I)c(I)n4[C@@H]3C[C@]21O	26.4	96	49	262	–	–	–	–	–
CN1C(=O)N[C@H]2[C@@H]3NC(=O)c4cc(I)cn4[C@@H]3C[C@]21O	25.5	94.9	222	0.061	–	–	–	–	–
CN1C(=O)N[C@H]2[C@@H]3NC(=O)c4ccc(C(F)(F)F)n4[C@@H]3C[C@]21O	0.43	0.064	0.66	0.15	3.04	0.65	28.4	0.33	Cmax [8]: 4.18 µM; Stability (Liver microsome): Stable; Cmax [9]: 3.25 µM; half-life [10]: 45 min; remaining at 24 h, 50 µM [11]: 65%; AUC [12]: 6.51 µM·h; Tmax [13]: 15 min; Stability (Liver): Stable; PPB (Plasma): Not Active; PB (Serum [14]): Not Active; Tmax [15]: 30 min; logP [16]: 0.78; AUC [17]: 12.9 µM·h; solubility [18]: 300 µg/mL (≈ 908 µM); PB (Serum [19]): Not Active; remaining at 24 h, 50 µM [20]: 65%; half-life [21]: 72 min; remaining at 24 h, 50 µM [22]: 65%
